The target in assay [1] is T1, Uridine-cytidine kinase 2 (Homo sapiens, UniProt Q9BZX2).
T1 sequence (Q9BZX2 whole entry): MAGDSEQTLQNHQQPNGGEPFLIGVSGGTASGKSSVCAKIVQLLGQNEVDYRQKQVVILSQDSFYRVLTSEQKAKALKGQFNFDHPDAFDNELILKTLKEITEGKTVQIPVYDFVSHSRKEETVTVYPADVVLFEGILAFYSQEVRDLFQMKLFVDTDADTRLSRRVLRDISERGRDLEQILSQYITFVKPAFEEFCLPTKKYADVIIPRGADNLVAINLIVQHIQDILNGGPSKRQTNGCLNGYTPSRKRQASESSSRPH
In words: Inhibition of C-terminally His6-tagged human UCK2 expressed in Escherichia coli BL21(DE3) cells incubated for 15 mins before ATP addition and measured after 60 mins by ADP-Glo kinase assay. An outline of the steps:
(§1)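 His6-tagged UCK2 (C-terminal tag), purified by Ni-NTA then ion exchange; UCK2 phosphorylates uridine with ATP and ADP-Glo measures the ADP formed, after depleting leftover ATP, as luciferase luminescence. Run in 1536-well format with 0.5 mg/mL BSA, DMSO up to 3%. Primary screen at 33 μM with hit cut-off of 3 SD of the negative control. Confirmation used 8 half-log concentrations, 0.05–167 µM.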
On the technique in general: ADP-Glo first removes unused ATP, then detects ADP through luciferase.

Assay [2] has as its target T2, Uridine-cytidine kinase 2 (Homo sapiens) (UniProt Q9BZX2).
T2 sequence (whole entry): T1 sequence (Q9BZX2 whole entry)
The assay is described as follows: Inhibition of UCK2 in human K562 cells assessed as inhibition of uridine salvage at 50 uM incubated for 24 hrs by 5-ethynyl-uridine incorporation assay. Format: cell-based. The method in brief:
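K562 cells were given compound at 50 µM with 50 µM 5-ethynyl-uridine (5-EU). 5-EU incorporated into cellular RNA was quantified by click chemistry with a fluorescent probe. Dipyridamole at 20 µM served as control.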

The target in assay [3] is T1, Uridine-cytidine kinase 2. In words: Inhibition of C-terminally His6-tagged human UCK2 expressed in Escherichia coli BL21(DE3) cells incubated for 15 mins before ATP addition and measured after 60 mins by ADP-Glo kinase assay based HTS assay. The method in brief:
as §1

The target in assay [4] is T1, Uridine-cytidine kinase 2. In words: Non-competitive inhibition of C-terminally His6-tagged human UCK2 expressed in Escherichia coli BL21(DE3) cells using phosphoenolpyruvate, NADH and varying uridine level by spectrophotometry based pyruvate kinase and lactate dehydrogenase coupled enzyme assay. An outline of the steps: (§2)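 Continuous coupled assay of purified C-terminally His6-tagged UCK2. Substrate titration was done with either uridine or ATP varied, at inhibitor 0, 0.5, 1.5 or 4.5 µM. Ki was derived from kinetic analysis of these titrations.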

Assay [5] addresses T1, Uridine-cytidine kinase 2. In words: Non-competitive inhibition of C-terminally His6-tagged human UCK2 expressed in Escherichia coli BL21(DE3) cells using uridine, phosphoenolpyruvate, NADH and varying ATP level by spectrophotometry based pyruvate kinase and lactate dehydrogenase coupled enzyme assay. An outline of the steps:
as §2

Assay [6] has as its target T3, UMP-CMP kinase (Homo sapiens) (UniProt P30085).
T3 sequence (whole entry): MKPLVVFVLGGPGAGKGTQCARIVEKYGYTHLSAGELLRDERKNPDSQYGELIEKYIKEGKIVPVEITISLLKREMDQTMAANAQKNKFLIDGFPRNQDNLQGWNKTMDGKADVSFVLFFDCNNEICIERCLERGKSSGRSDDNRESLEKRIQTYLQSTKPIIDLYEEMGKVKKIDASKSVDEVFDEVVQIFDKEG
The assay is described as follows: Inhibition of CMPK1 (unknown origin) by ADP-Glo kinase assay.

For assay [7], the target named is Dihydroorotate dehydrogenase (quinone), mitochondrial (Homo sapiens) (UniProt Q02127). The assay is described as follows: Inhibition of DHODH in human K562 cells assessed as increase in uridine salvage at 200 nM incubated for 24 hrs by 5-ethynyl-uridine incorporation assay. Format: cell-based.
Sequence of Dihydroorotate dehydrogenase (quinone), mitochondrial (Homo sapiens) (Q02127 whole entry): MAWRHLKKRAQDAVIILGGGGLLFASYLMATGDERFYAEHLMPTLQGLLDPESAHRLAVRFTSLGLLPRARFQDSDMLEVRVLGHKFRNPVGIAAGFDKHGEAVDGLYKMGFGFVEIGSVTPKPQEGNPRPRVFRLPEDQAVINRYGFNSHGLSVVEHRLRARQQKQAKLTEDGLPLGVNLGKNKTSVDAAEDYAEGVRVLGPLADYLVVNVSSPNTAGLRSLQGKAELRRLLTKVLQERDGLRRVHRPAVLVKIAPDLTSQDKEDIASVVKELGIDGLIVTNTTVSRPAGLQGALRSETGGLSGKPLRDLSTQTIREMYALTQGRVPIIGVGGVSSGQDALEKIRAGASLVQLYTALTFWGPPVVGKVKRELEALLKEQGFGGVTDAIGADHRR

The values below come from ChEMBL document CHEMBL4385671, “Discovery of small molecule inhibitors of human uridine-cytidine kinase 2 by high-throughput screening” (Bioorg Med Chem Lett, 2019).

Molecules are shown by their SMILES. The source made the active and inactive calls.

For the molecule `Cc1cccc2c1Oc1nc(-c3ccccc3)nc(SCC(=O)Nc3cccc(C(=O)O)c3)c1C2`, the half-maximal inhibitory concentration (IC50) (in general, the concentration that gives 50% inhibition) in assay [1] (read-out: IC50) was found to be 4.7 µM. Besides, the inhibition – broadly, how much of the control response was suppressed – in assay [2] was found to be 49.6%.

In the case of `Cc1cc(C)cc(NC(=O)CSCn2[nH]nc3c(=O)nc(Cc4ccc(F)cc4)nc2-3)c1`, the 50% inhibitory concentration (IC50) was determined as 48 µM in assay [1] (read-out: IC50) and 18.9 µM in assay [3]. The Ki – broadly, a measure of affinity in units of concentration, obtained from inhibition or displacement – was 50 µM in assay [4] and 31 µM in assay [5]. Besides, the inhibition in assay [2] was 41.5%. Also, the inhibition result in assay [6] was “inactive”.

In turn, `O=C(CSc1nc(-c2ccc(F)cc2)nc2c1Cc1ccccc1O2)Nc1cccc(C(=O)O)c1` showed an IC50 in assay [3] of 166 µM.

Consider `O=C(CSc1nc2n(-c3ccc(F)cc3)[nH]cc-2c(=O)n1)Nc1ccc(Br)cc1`, for which the results for the IC50 in assay [1] (read-out: IC50) and in assay [3] were 16.4 to 16.6 µM and 9.2 µM, respectively. The values for the inhibition constant Ki in assay [4] and in assay [5] were 13 µM and 12 µM, respectively. In addition, the inhibition in assay [2] is 31.3%.

In assay [3], `COc1ccccc1NC(=O)CSc1nc(-c2ccc(C(C)(C)C)cc2)c(C#N)c(=O)[nH]1` had a half-inhibitory concentration (IC50) of 80 µM.

For `O=C(N[C@@H]1CCCc2c1[nH]c1ccc(Cl)cc21)c1ccccn1`, in assay [7], the inhibition result was “Active”.

As for `Cc1ccccc1NC(=O)CSCn1[nH]nc2c(=O)nc(Cc3ccc(F)cc3)nc1-2`, in assay [2], the inhibition was determined as 26.3%.

As to `Cc1ccc(-c2nc3c(c(SCC(=O)Nc4cccc(C(=O)O)c4)n2)Cc2cccc(C)c2O3)cc1`, the IC50 in assay [1] (read-out: IC50) worked out at 3.8 µM; in assay [3], 52 µM. In addition, the figures for the inhibitory constant (Ki) in assay [4] and in assay [5] were 3.5 µM and 1 µM, respectively. The inhibition in assay [2] was found to be 51.7%.

As to `COc1cccc2c1Oc1nc(-c3ccc(C)cc3)nc(SCC(=O)Nc3cccc(C(=O)O)c3)c1C2`, the IC50 in assay [1] (read-out: IC50) is 11.8 µM. For the same molecule, the inhibition in assay [2] was found to be 14.9%.

The molecule `O=C(CSc1nc(-c2ccc(O)cc2)nc2c1Cc1ccccc1O2)Nc1cccc(C(=O)O)c1` returned a half-maximal inhibitory concentration (IC50) in assay [3] of 166 µM.

Take `COc1cccc(NC(=O)CSCn2[nH]nc3c(=O)nc(Cc4ccc(F)cc4)nc2-3)c1`: the IC50 entry in assay [1] is given as “Not Active”.

Molecule `CC(C)(C)c1ccc(-c2nc(SCC(=O)Nc3ccc(Cl)cc3)[nH]c(=O)c2C#N)cc1` came in with a half-inhibitory concentration (IC50) in assay [3] of 138 µM.

With `Cc1ccc(-c2nc3c(c(SCC(=O)Nc4ccccc4)n2)Cc2cccc(C)c2O3)cc1`, the IC50 in assay [1] (read-out: IC50) is 26.8 µM. Besides, the inhibition entry in assay [2] was “inactive”.

With `O=C(CSCn1[nH]nc2c(=O)nc(Cc3ccc(F)cc3)nc1-2)Nc1ccc(F)cc1`, the IC50 result in assay [1] is reported as “Not Active”.
